Assay results from ChEMBL document CHEMBL1127313, “The discovery of sulfonamide endothelin antagonists and the development of the orally active ETA antagonist 5-(dimethylamino)-N-(3,4-dimethyl-5-isoxazolyl)-1-naphthalenesulf onamide” (J Med Chem, 1994).

Columns and labels:
A10 = assay: Ability to inhibit [125I]ET1 binding to vascular smooth muscle (vsm)- A10 cells; format: functional, cell-based; conditions: Rattus norvegicus
Procedure, shortened: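 Intact rat vsm-A10 cells: confluent cells scraped, pelleted, resuspended in PBS with 0.1% glucose and 0.1% BSA. Bound and free ligand separated by filtration; bound radioactivity counted by scintillation; IC50 reported.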

[1] = biological target: T1, Endothelin-1 receptor (Homo sapiens) (UniProt P25101); conditions: Oryctolagus cuniculus
T1 sequence (whole entry): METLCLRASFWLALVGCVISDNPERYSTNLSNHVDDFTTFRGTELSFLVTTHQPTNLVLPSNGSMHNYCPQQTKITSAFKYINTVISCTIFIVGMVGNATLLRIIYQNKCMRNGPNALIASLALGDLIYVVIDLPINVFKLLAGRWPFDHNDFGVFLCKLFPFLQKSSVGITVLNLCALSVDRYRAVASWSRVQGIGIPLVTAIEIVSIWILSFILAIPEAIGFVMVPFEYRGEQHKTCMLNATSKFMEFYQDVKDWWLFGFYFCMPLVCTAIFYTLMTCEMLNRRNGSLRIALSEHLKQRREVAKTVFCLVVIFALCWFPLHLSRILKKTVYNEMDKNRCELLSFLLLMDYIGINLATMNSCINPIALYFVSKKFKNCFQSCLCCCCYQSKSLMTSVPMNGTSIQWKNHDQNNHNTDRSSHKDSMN

Rattus norvegicus = assay: Antihypertensive activity administered orally at […] was determined in vivo in rats; format: functional
Procedure, shortened: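 Uninephrectomized rats implanted with a DOCA pellet and given saline to drink develop hypertension. Single 100 µmol/kg oral dose in 5% NaHCO3 given at time 0, with a vehicle group. Mean arterial pressure followed over 24 h as % change from pre-dose control; mean ± SEM, n = 6 animals.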

| IC50 (A10) | SMILES | also measured |
| --- | --- | --- |
| > 32 µM | Nc1ccc(S(=O)(=O)Nc2cc(-c3ccccc3)no2)cc1 | – |
| – | Cc1noc(NS(=O)(=O)c2cccc3c(O)cccc23)c1C | K Bapp [1]: 100 µM |
| – | Cc1noc(NS(=O)(=O)c2cccc3c(N(C)C)cccc23)c1C [BMS-182874] | Mean arterial blood pressure (Rattus norvegicus): 45.8 mmHg |
| > 32 µM | CCCCCc1cc(NS(=O)(=O)c2ccc(N)cc2)on1 | – |
